These results are taken from ChEMBL document CHEMBL4715797, “Structure-Activity Relationships of [des-Arg]Dynorphin A Analogues at the κ Opioid Receptor” (J Med Chem, 2016).

A short description of series [1]: Half life in rat plasma by RP-HPLC analysis. It counts as ADME, cell-free. In a few lines:
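Stock at 50 mg/mL diluted 5-fold into heparinized rat plasma at 37 °C. Aliquots taken at 1, 2, 4, 6, 12 and 24 h were quenched with EtOH (ACN for one analogue) and centrifuged.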

The target in series [2] is T1, Kappa-type opioid receptor (Homo sapiens, UniProt P41145). Put plainly: Antagonist activity at human KOR expressed in CHO cell membranes assessed as reduction in U50,488 induced response at 10 uM incubated for 1 hr by liquid scintillation counting based [35S]GTP-gamma-S assay relative to naloxone. The conditions noted are these: Cell membrane. In short, it runs like this: (§1)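 The assay uses KOR-CHO membranes (15 µg protein) with 0.1 nM [35S]GTPγS and 40 µM GDP, for 1 h at 30 °C, in the presence of 100 nM U50,488 as agonist. Bound label is counted after filtration. Data are normalized to 100 nM U50,488 (100%) and fit to a three-parameter inhibition curve. Imax is given relative to naloxone.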
T1 sequence (P41145 whole entry): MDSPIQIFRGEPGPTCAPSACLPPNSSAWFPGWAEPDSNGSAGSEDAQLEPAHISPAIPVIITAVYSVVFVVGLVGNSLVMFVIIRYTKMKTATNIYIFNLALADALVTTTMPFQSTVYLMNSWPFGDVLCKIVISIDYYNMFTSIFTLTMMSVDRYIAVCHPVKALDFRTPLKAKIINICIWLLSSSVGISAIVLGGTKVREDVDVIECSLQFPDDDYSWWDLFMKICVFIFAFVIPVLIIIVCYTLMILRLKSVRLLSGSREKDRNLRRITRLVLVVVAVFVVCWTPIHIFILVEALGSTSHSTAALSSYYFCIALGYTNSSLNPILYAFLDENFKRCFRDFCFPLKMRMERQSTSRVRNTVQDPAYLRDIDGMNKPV

For another series, the target named is Mu-type opioid receptor (Homo sapiens, UniProt P35372). Put plainly: Displacement of [3H]diprenorphine from human MOR expressed in mouse NG108-15 cell membranes incubated for 2 hrs by liquid scintillation counting based radioligand competition assay. (In a radioligand displacement assay an active substance lowers the binding of a labelled ligand.)
Chain of Mu-type opioid receptor (P35372 whole entry): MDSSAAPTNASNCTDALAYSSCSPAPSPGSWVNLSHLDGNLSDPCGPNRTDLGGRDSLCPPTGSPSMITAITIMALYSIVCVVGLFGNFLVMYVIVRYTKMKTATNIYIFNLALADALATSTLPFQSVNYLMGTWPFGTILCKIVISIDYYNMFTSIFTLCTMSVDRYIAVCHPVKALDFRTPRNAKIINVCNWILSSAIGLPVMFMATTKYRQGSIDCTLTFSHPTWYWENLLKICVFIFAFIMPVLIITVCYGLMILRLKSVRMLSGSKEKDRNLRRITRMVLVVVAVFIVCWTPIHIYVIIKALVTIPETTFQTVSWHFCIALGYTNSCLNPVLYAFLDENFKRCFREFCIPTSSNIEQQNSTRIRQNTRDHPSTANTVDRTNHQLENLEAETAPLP
The nature of series [3]: Toxicity in mouse HN9.10 cells expressing human KOR assessed as cell viability at 1 mM after 24 hrs by XTT assay. It counts as cell-based. The conditions noted are these: read-out: Activity.
Series [4] concerns the target T1, Kappa-type opioid receptor. Put plainly: Antagonist activity at human KOR expressed in CHO cell membranes assessed as reduction in U50,488 induced response incubated for 1 hr by liquid scintillation counting based [35S]GTP-gamma-S assay relative to naloxone. Conditions: Cell membrane. In a few lines: as §1
In series [5] the target is T1, Kappa-type opioid receptor. The series can be described thus: Agonist activity at human KOR expressed in CHO cell membranes at 10 uM incubated for 1 hr by liquid scintillation counting based [35S]GTP-gamma-S assay. Conditions: Cell membrane. In a few lines:
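Frozen KOR-CHO cell pellets are homogenized and spun at 20 000g. 15 µg of membrane protein is incubated with test compound or vehicle and 0.1 nM [35S]GTPγS in 50 mM Tris-HCl pH 7.4 with 100 mM NaCl, 5 mM MgCl2, 1 mM EDTA and 40 µM GDP, for 1 h at 30 °C. Filtration and scintillation counting follow, and the result is expressed as % of U50,488 stimulation.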

Series [6] addresses T1, Kappa-type opioid receptor. Put plainly: Antagonist activity at human KOR expressed in CHO cell membranes assessed as reduction in U50,488 induced response incubated for 1 hr by liquid scintillation counting based [35S]GTP-gamma-S assay. Further details: species or system Cell membrane. (Binding of GTPγS marks nucleotide exchange on a G protein.)
The species named for another series is Cavia porcellus. Put plainly: Agonist activity at OPRK in isolated Hartley guinea pig ileum/longitudinal muscle with myenteric plexus assessed as inhibition of electrically stimulated muscle contraction at 1 uM relative to control. It counts as tissue-based. In a few lines: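 Male Hartley guinea pig LMMP strips under 1 g tension in oxygenated Krebs bicarbonate buffer, 37 °C, field-stimulated at 0.1 Hz, 0.4 ms, supramaximal voltage. Compound tested at 1 µM. Activity given as percent of agonist response relative to the mean signal over the 3 min before drug. Tissue integrity checked first with a PL-017 dose-response curve.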

Series [7] relates to Mus musculus. Put plainly: Inhibition of KOR selective agonist FE200665-induced antinociceptive activity in ICR mouse assessed as effect on tail withdrawal latency at 10 ug, it dosed 15 mins before FE200665 dosing and measured after 45 mins by tail flick test. It counts as functional, organism-based. Conditions: dose 10.0 µg, time 60.0 min. In short, it runs like this: (§2)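 Adult male ICR mice given vehicle (MPH2O) or compound by lumbar puncture, 10 µg in 5 µL, n = 6/treatment, at t = −15 min. At t = 0 they received FE200665, 10 µg in 5 µL by lumbar puncture. Tail flick from 52 °C water retested up to 9 times over 24 h, 10.0 s cutoff. % antinociception = 100×(test−baseline)/(cutoff−baseline). Nonparametric two-way ANOVA with Bonferroni post hoc.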
In general terms: In hot-plate and tail-flick tests a longer latency is read as antinociception.

The species named for series [8] is Mus musculus. The series can be described thus: Antinociceptive activity in ICR mouse assessed as elevation in tail withdrawal latency at 10 ug, it measured after 30 mins by tail flick test. It counts as functional, organism-based. The conditions noted are these: dose 10.0 µg.
The species named for series [9] is Mus musculus. The series can be described thus: Antinociceptive activity in ICR mouse assessed as elevation in tail withdrawal latency at 1 ug, it measured after 30 mins by tail flick test. It counts as functional, organism-based. The conditions noted are these: dose 1.0 µg.
In series [10] the test system is Mus musculus. Put plainly: Inhibition of KOR selective agonist FE200665-induced antinociceptive activity in ICR mouse assessed as effect on tail withdrawal latency at 10 ug, it dosed 15 mins before FE200665 dosing and measured at 15 mins by tail flick test. Conditions: dose 10.0 µg, time 30.0 min. It counts as functional, organism-based. In a few lines: as §2

The subject of series [11] is Mus musculus. Put plainly: Inhibition of KOR selective agonist FE200665-induced antinociceptive activity in ICR mouse assessed as effect on tail withdrawal latency at 10 ug, it dosed 15 mins before FE200665 dosing and measured up to 45 mins by tail flick test. It counts as functional, organism-based. The conditions noted are these: dose 10.0 µg, time min <=45. In a few lines: as §2

The species entered for series [12] is Mus musculus. Put plainly: Antinociceptive activity in ICR mouse assessed as elevation in tail withdrawal latency at 0.1 ug, it measured after 30 mins by tail flick test. It counts as functional, organism-based. The conditions noted are these: dose 0.1 µg.
Series [13] concerns Mus musculus. Put plainly: Inhibition of KOR selective agonist FE200665-induced antinociceptive activity in ICR mouse assessed as effect on tail withdrawal latency at 10 ug, it dosed 15 mins before FE200665 dosing and measured up to 24 hrs by tail flick test. Format: functional, organism-based. The conditions noted are these: dose 10.0 µg, time hrs <=24. In short, it runs like this:
as §2

Series [14] concerns Mus musculus. The series can be described thus: Inhibition of KOR selective agonist FE200665-induced antinociceptive activity in ICR mouse assessed as effect on tail withdrawal latency at 10 ug, it dosed 15 mins before FE200665 dosing and measured at 24 hrs by tail flick test. Format: functional, organism-based. Conditions: dose 10.0 µg. In short, it runs like this: as §2

The target of series [15] is Delta-type opioid receptor (Homo sapiens, UniProt P41143). The series can be described thus: Displacement of [3H]deltorphin-II from human DOR expressed in CHO cell membranes incubated for 2 hrs by liquid scintillation counting based radioligand competition assay. In a few lines: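 Crude membranes from transfected cells, 50 µg protein, in 50 mM Tris-HCl pH 7.4 with bacitracin 50 µg/mL, captopril 10 µM, PMSF 100 µM and BSA 5 mg/mL. Ten concentrations (10−4–10−13 M) were run against 500 pM [3H]deltorphin II for 2 h at rt with shaking. Nonspecific binding was taken with 10 µM naloxone. Filtered on PEI-soaked GF/B, washed in cold saline, scintillation counted.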
Chain of Delta-type opioid receptor (P41143 whole entry): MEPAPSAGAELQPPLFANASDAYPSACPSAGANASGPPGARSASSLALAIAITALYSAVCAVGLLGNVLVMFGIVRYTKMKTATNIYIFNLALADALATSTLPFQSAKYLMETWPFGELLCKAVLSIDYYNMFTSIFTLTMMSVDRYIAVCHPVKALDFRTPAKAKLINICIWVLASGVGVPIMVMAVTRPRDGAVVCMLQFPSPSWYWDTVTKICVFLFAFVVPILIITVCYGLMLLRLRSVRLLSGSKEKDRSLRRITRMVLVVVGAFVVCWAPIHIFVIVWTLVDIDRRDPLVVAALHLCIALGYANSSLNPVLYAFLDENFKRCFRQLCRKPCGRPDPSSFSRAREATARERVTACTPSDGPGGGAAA

Activity calls are given as the source filed them. Where a SMILES comes first, the peptide text is derived from it. [ ]: non-standard residue; d: D form. The star is where a group is joined. X1 = Cc1cc(O)cc(C)c1C[C@H](C)C(=O)*; Orn = NCCC[C@H](N)C(=O)O Bounds are passed on as bounds.

In the case of H-YGPFLRIR-NH2, in series [1], the half-life (as a rule, how long it takes for the measured level to halve) was 2.1 h. The Imax in series [2] stood at 29%. Moreover, the inhibition constant (Ki) (as a rule, the dissociation constant of the complex between target and ligand, obtained from inhibition or displacement) at Mu-type opioid receptor (ng108-15) is listed as “Not Active”.
As for H-YGGFLRIRPK-OH, the viability at 24 h, 1000 µM in series [3] was determined as 100%. The Imax entry in series [4] is “inactive”. Further, the outcome in [5] (filed as agonist) was Active. Also, in series [6], the IC50 entry is “Not Active”.
In the case of `CC(=O)N[C@@H](Cc1ccc(O)cc1)C(=O)NCC(=O)N1CCC[C@H]1C(=O)N[C@@H](Cc1ccccc1)C(=O)N[C@@H](CC(C)C)C(=O)N[C@@H](CCCNC(=N)N)C(=O)N[C@H](C)C(=O)N[C@@H](CCCNC(=N)N)C(=O)N1CCC[C@@H]1C(=O)N[C@@H](CCCCN)C(N)=O` (Ac-YGPFLR[dA]R[dP]K-NH2), on Mu-type opioid receptor (ng108-15), the inhibition constant Ki entry is listed as “Not Active”.
As for `CC[C@H](C)[C@H](NC(=O)[C@H](CCCNC(=N)N)NC(=O)[C@H](CC(C)C)NC(=O)[C@H](Cc1ccccc1)NC(=O)CNC(=O)CNC(=O)[C@@H](C)Cc1c(C)cc(O)cc1C)C(=O)N[C@@H](CCCNC(=N)N)C(=O)N1CCC[C@H]1C(=O)N[C@@H](CCCCN)C(N)=O` (X1-GGFLRIRPK-NH2), in series [3], the viability at 24 h, 1000 µM was 100%. The inhibition (in general, the drop in the measured response relative to a control, in per cent) in the series listed under Cavia porcellus was determined as 0%. The result in series [5] was inactive.
With H-YGPFLRIRPK-NH2, in series [3], the viability at 24 h, 1000 µM was found to be 100%. The compound further showed a half-life in series [1] of 1.4 h. In addition, the Imax in [2] worked out at 38%. Moreover, the result with Mus musculus [7] was inactive. In addition, the outcome in the series listed under Mus musculus [8], in the series filed under Mus musculus [9], in the series on Mus musculus [10] and in the series on Mus musculus [11] was Active. In addition, the Ki at Mu-type opioid receptor (read-out: Ki) is greater than 10 µM.
As for `CC[C@H](C)[C@H](NC(=O)[C@H](CCCNC(=N)N)NC(=O)[C@H](CC(C)C)NC(=O)[C@H](Cc1ccccc1)NC(=O)CNC(=O)CNC(=O)[C@@H](C)Cc1c(C)cc(O)cc1C)C(=O)N[C@@H](CCCNC(=N)N)C(=O)N1CCC[C@H]1C(=O)N[C@@H](CCCCN)C(=O)O` (X1-GGFLRIRPK-OH), the inhibition in the series listed under Cavia porcellus was 8.7%. The result in series [5] was inactive.
In series [1], `CC(=O)N[C@@H](Cc1ccc(O)cc1)C(=O)NCC(=O)NCC(=O)N[C@@H](Cc1ccccc1)C(=O)N[C@@H](CC(C)C)C(=O)N[C@@H](CCCNC(=N)N)C(=O)N[C@H](C)C(=O)N[C@@H](CCCNC(=N)N)C(=O)N1CCC[C@@H]1C(=O)N[C@@H](CCCCN)C(N)=O` (Ac-YGGFLR[dA]R[dP]K-NH2) showed a half-life of 350 h. Besides, the Ki entry at Mu-type opioid receptor (ng108-15) was “Not Active”.
On to `CC[C@H](C)[C@H](NC(=O)[C@H](CCCNC(=N)N)NC(=O)[C@H](CC(C)C)NC(=O)[C@H](Cc1ccccc1)NC(=O)CNC(=O)CNC(=O)[C@@H](C)Cc1c(C)cc(O)cc1C)C(=O)N[C@@H](CCCNC(=N)N)C(N)=O` (X1-GGFLRIR-NH2), for which the result in the series listed under Mus musculus [12], in the series on Mus musculus [14], in the series filed under Mus musculus [8] and in the series filed under Mus musculus [9] was inactive. Also, in the series on Mus musculus [13], the result was Active.
Regarding `CC(=O)N[C@@H](Cc1ccc(O)cc1)C(=O)NCC(=O)N1CCC[C@H]1C(=O)N[C@@H](Cc1ccccc1)C(=O)N[C@@H](CC(C)C)C(=O)N[C@@H](CCCN)C(=O)N[C@H](C)C(=O)N[C@@H](CCCNC(=N)N)C(=O)N1CCC[C@H]1C(=O)N[C@@H](CCCCN)C(N)=O` (Ac-YGPFL[Orn][dA]RPK-NH2), the Ki in [15] was greater than 10 µM; on Mu-type opioid receptor (ng108-15), “Not Active”.
Turning to `CC[C@H](C)[C@H](NC(=O)[C@H](CCCN=C(N)N)NC(=O)[C@H](CCCN=C(N)N)NC(=O)[C@H](CC(C)C)NC(=O)[C@H](Cc1ccccc1)NC(=O)CNC(=O)CNC(=O)[C@@H](N)Cc1ccc(O)cc1)C(=O)N[C@@H](CCCN=C(N)N)C(=O)N1CCC[C@H]1C(=O)N[C@@H](CCCCN)C(N)=O`, the viability at 24 h, 1000 µM in series [3] turned out to be 100%.
With Ac-YGGFLRIRPK-NH2, the inhibition in the series filed under Cavia porcellus was 0%. Besides, the result in [5] was inactive.
In the case of H-YGGFLRIRPKLK-OH, the Imax entry in [4] was “inactive”. Further, the outcome in series [5] (filed as agonist) was Active. Further, in series [6], the IC50 result is recorded as “Not Active”.
H-YGGFLRIRPK-NH2: the viability at 24 h, 1000 µM in series [3] is 100%. In addition, the Imax entry in series [4] was “inactive”. Besides, the outcome in series [5] (filed as agonist) was Active. For the same compound, the IC50 result in series [6] is recorded as “Not Active”.
For the compound Ac-YGPFLRIRPK-NH2, the inhibition constant Ki in [15] was greater than 10 µM; on Mu-type opioid receptor (ng108-15), “Not Active”.
Take `CC(=O)N[C@@H](Cc1ccc(O)cc1)C(=O)NCC(=O)N1CCC[C@H]1C(=O)N[C@@H](Cc1ccccc1)C(=O)N[C@@H](CC(C)C)C(=O)N[C@@H](CCCNC(=N)N)C(=O)N[C@H](C)C(=O)N[C@@H](CCCNC(=N)N)C(=O)N1CCC[C@H]1C(=O)N[C@@H](CCCCN)C(N)=O` (Ac-YGPFLR[dA]RPK-NH2): the inhibition constant (Ki) entry on Mu-type opioid receptor (ng108-15) is “Not Active”.
